Experimental data taken from ChEMBL document CHEMBL4373656, “A MedChem toolbox for cereblon-directed PROTACs” (Medchemcomm, 2019).
Activity calls are given as the source filed them. The rule behind the calls is not given here. *1 amine or outer side, *2 acyl side, *3 side chain or, on linkers, in order; H or OH if unused. Where a SMILES comes first, the peptide text is derived from it. The star is where a group is joined. X1 = O=C1CCC(N2C(=O)c3cccc(NCCCOCCCCOCCCN*)c3C2=O)C(=O)N1; Suc = O=C(CCC(=O)[*:2])[*:1]

How the values were obtained:
[1] = biological target: T1, Cereblon/Ikaros (Homo sapiens) (UniProt Q96SW2+Q13422); test: Protac activity at CRBN/ IKZF1 in human MM1S cells assessed as CRBN degradation at 100 nM to 1 uM after 16 hrs by Western blot analysis; type: cell-based
Procedure, shortened: (§1)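 MM1S multiple myeloma cells were exposed to each compound for 16 h at the indicated concentrations, including 100 nM and 1 μM. Lysates were analysed by western blot for CRBN and for the neo-substrate IKZF1.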

[2] = biological target: T1, Cereblon/Ikaros (Homo sapiens); test: Protac activity at CRBN/ IKZF1 in human MM1S cells assessed as IKZF1 degradation by measuring IKZF1/tubulin ratio at 0.1 uM after 16 hrs by Western blot analysis relative to tubulin; type: cell-based; design: unit not given here; procedure, shortened: as §1
MM1.S = test: Antiproliferative activity against human MM1S cells at 1 nM to 10 uM after 4 hrs by CellTiter-Glo assay; type: functional, cell-based
[3] = biological target: T1, Cereblon/Ikaros (Homo sapiens); test: Protac activity at CRBN/ IKZF1 in human MM1S cells assessed as reduction in IKZF1 degradation at 0.001 to 0.01 uM after 16 hrs by Western blot analysis; type: cell-based
[4] = biological target: T1, Cereblon/Ikaros (Homo sapiens); test: Protac activity at CRBN/ IKZF1 in human MM1S cells assessed as Bax protein expression at 0.1 to 10 uM after 16 hrs by Western blot analysis relative to tubulin; type: cell-based

Compound	Activity [1]	Ratio [2]	Activity [3]	Activity [4]	Activity (MM1.S)
O=C(CC12CC3CC(CC(C3)C1)C2)NCCOCCOCCOCCNc1cccc2c1C(=O)N(C1CCC(=O)NC1=O)C2=O (stereo not given)	inactive	16			
Cc1ncsc1-c1ccc(CNC(=O)[C@@H]2C[C@@H](O)CN2C(=O)[C@@H](NC(=O)CCCCOCCCCCOCCCCCCNc2cccc3c2C(=O)N(C2CCC(=O)NC2=O)C3=O)C(C)(C)C)cc1 (stereo not given in full)		99			
O=C1CCC(N2C(=O)c3cccc(NCCOCCOCCNc4cccc5c4C(=O)N(C4CCC(=O)NC4=O)C5=O)c3C2=O)C(=O)N1 (stereo not given)		79			
CSCC[C@H](NC(=O)[C@@H]1CCCN1C(=O)[C@@H](NC(=O)CCC(=O)NCCCOCCCCOCCCNc1cccc2c1C(=O)N(C1CCC(=O)NC1=O)C2=O)C(C)C)C(=O)N[C@@H](CC(C)C)C(=O)N[C@@H](CCCCN)C(=O)O (stereo not given in full) ({X1-Suc}-VPMLK-OH)				inactive	

Now from value to molecule, other results behind:

Activity [1]	Ratio [2]	Activity [3]	Activity [4]	Compound	Activity (MM1.S)
inactive	15			O=C(CC12CC3CC(CC(C3)C1)C2)NCCCOCCOCCCNc1cccc2c1C(=O)N(C1CCC(=O)NC1=O)C2=O (stereo not given)	
inactive	30			O=C(CC12CC3CC(CC(C3)C1)C2)NCCCOCCCCOCCCNc1cccc2c1C(=O)N(C1CCC(=O)NC1=O)C2=O (stereo not given)	
inactive	7.1	Active		O=C(CC12CC3CC(CC(C3)C1)C2)NCCOCCOCCNc1cccc2c1C(=O)N(C1CCC(=O)NC1=O)C2=O (stereo not given)	Active
inactive	24			O=C(CC12CC3CC(CC(C3)C1)C2)NCCCOCCOCCOCCCNc1cccc2c1C(=O)N(C1CCC(=O)NC1=O)C2=O (stereo not given)	
